Source: ChEMBL document CHEMBL2163200, “Synthesis, biological evaluation, and structure-activity relationships of novel substituted N-phenyl ureidobenzenesulfonate derivatives blocking cell cycle progression in S-phase and inducing DNA double-strand breaks” (J Med Chem, 2012)
Activity calls are given as the source filed them. No cut-off for these calls is given here.

Legend:
HT-29 = assay: Cytotoxicity against human HT-29 cells after 48 hrs by SRB assay; format: functional, cell-based; details: HT-29, 48 h
Outline: (§1)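 NCI sulforhodamine B protocol. Cells were grown in high-glucose DMEM with 5% FBS and seeded per well at 4 × 10^3 (HT-29), 3.5 × 10^3 (M21) or 3 × 10^3 (MCF-7), then allowed 24 h to attach. Serial dilutions from 200 μM to 780 nM final were applied in DMSO <0.5% for 48 h. Cells were fixed with cold TCA (10% final) and stained with SRB, with absorbance read at 530–568 nm. Growth inhibition was computed against day-0 plates, giving the 50% inhibitory concentration. At least two experiments in triplicate, CV <10%.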

Jurkat [1] = assay: Cell cycle arrest in human Jurkat E6-1 cells assessed as accumulation at G2/M phase at 7.5 uM after 24 hrs by FACS flow cytometry; format: functional
Outline: (§2)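 Jurkat E6 cells grown in RPMI 1640 with 10% FBS at 37 °C, 5% CO2. Compounds were serially diluted in medium starting 50% above the M21 IC50. 4.0 × 10^5 cells were exposed for 24 h, then washed and spiked with chicken red blood cells as internal standard. Cells were fixed in ice-cold ethanol, stained with 1 μg/mL DAPI on ice for 1 h, and phase distribution was read by flow cytometry. The control was 0.5% DMSO.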

MCF7 = assay: Cytotoxicity against human MCF7 cells after 48 hrs by SRB assay; format: functional, cell-based; details: MCF7, 48 h; outline: as §1
M21 [2] = assay: Cytotoxicity against human M21 cells after 48 hrs by SRB assay; format: functional, cell-based; details: M21, 48 h; outline: as §1
Jurkat [3] = assay: Cell cycle arrest in human Jurkat E6-1 cells assessed as accumulation at G0/G1 phase at 7.5 uM after 24 hrs by FACS flow cytometry; format: functional
Outline: (§3)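 Jurkat E6 cells cultured in RPMI 1640 with 10% FBS at 37 °C, 5% CO2. Compounds serially diluted in medium, starting 50% above the M21 IC50. 4.0 × 10^5 cells were exposed for 24 h. Cells were washed with PBS, chicken red blood cells added as internal standard, and fixed in ice-cold EtOH. After 1 h on ice in PBS with 1 μg/mL DAPI, phase distribution was read by flow cytometry. DMSO-treated cells served as control.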

Jurkat [4] = assay: Cell cycle arrest in human Jurkat E6-1 cells assessed as accumulation at S phase at 7.5 uM after 24 hrs by FACS flow cytometry; format: functional
Outline: (§4)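 Jurkat E6 T-lymphoblasts in RPMI 1640 with 10% FBS, 37 °C, 5% CO2. […] Chicken red blood cells were added as internal standard. Cells were fixed in ice-cold EtOH and stained with 1 μg/mL DAPI on ice for 1 h before flow cytometry of phase distribution. Vehicle control was 0.5% DMSO.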

Jurkat [5] = assay: Cell cycle arrest in human Jurkat E6-1 cells assessed as accumulation at S phase at 17 uM after 24 hrs by FACS flow cytometry; format: functional; outline: as §2
Jurkat [6] = assay: Cell cycle arrest in human Jurkat E6-1 cells assessed as accumulation at G0/G1 phase at 17 uM after 24 hrs by FACS flow cytometry; format: functional; outline: as §3
Jurkat [7] = assay: Cell cycle arrest in human Jurkat E6-1 cells assessed as accumulation at G2/M phase at 17 uM after 24 hrs by FACS flow cytometry; format: functional; outline: as §2
Jurkat [8] = assay: Cell cycle arrest in human Jurkat E6-1 cells assessed as accumulation at G0/G1 phase at 64 uM after 24 hrs by FACS flow cytometry; format: functional; outline: as §3
Jurkat [9] = assay: Cell cycle arrest in human Jurkat E6-1 cells assessed as accumulation at S phase at 64 uM after 24 hrs by FACS flow cytometry; format: functional; outline: as §4
Jurkat [10] = assay: Cell cycle arrest in human Jurkat E6-1 cells assessed as accumulation at G2/M phase at 64 uM after 24 hrs by FACS flow cytometry; format: functional; outline: as §2
Jurkat [11] = assay: Cell cycle arrest in human Jurkat E6-1 cells assessed as accumulation at S phase at 4.8 uM after 24 hrs by FACS flow cytometry; format: functional; outline: as §4
Jurkat [12] = assay: Cell cycle arrest in human Jurkat E6-1 cells assessed as accumulation at G0/G1 phase at 4.8 uM after 24 hrs by FACS flow cytometry; format: functional; outline: as §3
Jurkat [13] = assay: Cell cycle arrest in human Jurkat E6-1 cells assessed as accumulation at G2/M phase at 4.8 uM after 24 hrs by FACS flow cytometry; format: functional; outline: as §2
Jurkat [14] = assay: Cell cycle arrest in human Jurkat E6-1 cells assessed as accumulation at G0/G1 phase at 1.7 uM after 24 hrs by FACS flow cytometry; format: functional; outline: as §3
Jurkat [15] = assay: Cell cycle arrest in human Jurkat E6-1 cells assessed as accumulation at S phase at 1.7 uM after 24 hrs by FACS flow cytometry; format: functional; outline: as §2
M21 [16] = assay: Induction of DNA damage response in human M21 cells assessed as phosphorylation of H2AX into gammaH2AX at IC50 after 24 hrs by DAPI staining-based immunofluorescence assay; format: functional, cell-based
Outline: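 M21 cells (1 × 10^5) on fibronectin-coated coverslips, grown 24 h, then exposed to agent for 24 h at 37 °C; 0.5% DMSO control. Fixed with 3.7% formaldehyde and permeabilized with 0.1% saponin/3% BSA. Probed with mouse anti-H2AX pS139 antibody for 2 h at room temperature. Nuclei counterstained with DAPI; nuclear γH2AX foci viewed by epifluorescence microscopy.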

Jurkat [17] = assay: Cell cycle arrest in human Jurkat E6-1 cells assessed as accumulation at G2/M phase at 1.7 uM after 24 hrs by FACS flow cytometry; format: functional; outline: as §3
HT-1080 = assay: Antitumor activity against human HT1080 cells xenografted in chicken chorioallantoic membrane assessed as inhibition of tumor growth at 30 ug per egg, iv administered on day 11 measured on day 17 by CAM assay; format: functional
Outline: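 HT-1080 fibrosarcoma cells (3.5 × 105/egg) were applied onto freshly exposed CAM of fertilized chicken eggs. On day 11, drug from a DMSO stock was diluted in Cremophor EL/99% ethanol/PBS (1/1/14 v/v) and 100 μL was injected into a vein under the CAM. Groups of 10–12 eggs were kept to day 17, embryos were euthanized at 4 °C for ≥4 h, and tumor wet weight was recorded.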

Jurkat [18] = assay: Cell cycle arrest in human Jurkat E6-1 cells assessed as accumulation at G0/G1 phase at 0.84 uM after 24 hrs by FACS flow cytometry; format: functional; outline: as §3
Jurkat [19] = assay: Cell cycle arrest in human Jurkat E6-1 cells assessed as accumulation at S phase at 0.84 uM after 24 hrs by FACS flow cytometry; format: functional; outline: as §2
Jurkat [20] = assay: Cell cycle arrest in human Jurkat E6-1 cells assessed as accumulation at G2/M phase at 0.84 uM after 24 hrs by FACS flow cytometry; format: functional; outline: as §3
[21] = Toxicity in fertilized chicken embryo assessed as mortality rate at 30 ug per egg, iv administered on day 11 measured on day 17 by CAM assay; format: organism-based, Gallus gallus; details: in vivo, read-out: Activity
Outline: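 Fertilized chicken eggs grafted on the CAM with HT-1080 cells (3.5 × 105/egg) received a 100 μL intravenous injection under the CAM on day 11. The drug was diluted in Cremophor EL/99% ethanol/PBS (1/1/14 v/v). Groups held 10–12 eggs and were incubated until day 17, when dead embryos and signs of toxicity were counted per group.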

O=C(NCCCl)Nc1cccc(S(=O)(=O)Oc2ccc(O)cc2)c1
IC50 (HT-29): 120 µM
Activity (Jurkat [1]): 22%
IC50 (MCF7): 87 µM
IC50 (M21 [2]): 73 µM
Activity (Jurkat [3]): 24%
Activity (Jurkat [4]): 54%

COc1ccc(OS(=O)(=O)c2ccc(NC(=O)NCCCl)cc2)cc1
Activity (Jurkat [5]): 42%
IC50 (MCF7): 27 µM
IC50 (M21 [2]): 18 µM
Activity (Jurkat [6]): 43%
Activity (Jurkat [7]): 15%

CCc1ccccc1NS(=O)(=O)c1cccc(NC(=O)NCCCl)c1
IC50 (HT-29): 48 µM
Activity (Jurkat [8]): 46%
Activity (Jurkat [9]): 42%
IC50 (MCF7): 46 µM
IC50 (M21 [2]): 65 µM
Activity (Jurkat [10]): 12%

Cc1cccc(OS(=O)(=O)c2ccc(NC(=O)NCCCl)cc2)c1
Activity (Jurkat [11]): 52%
IC50 (HT-29): 11 µM
Activity (Jurkat [12]): 35%
Activity (Jurkat [13]): 13%
IC50 (MCF7): 17 µM
IC50 (M21 [2]): 7.2 µM

CCCc1ccccc1OS(=O)(=O)c1ccc(NC(=O)NCCCl)cc1
Activity (Jurkat [14]): 16%
IC50 (HT-29): 2.5 µM
IC50 (MCF7): 3.6 µM
IC50 (M21 [2]): 2.1 µM
Activity (Jurkat [15]): 73%
Activity (M21 [16]): Active
Activity (Jurkat [17]): 11%
TGI (HT-1080): 49%

O=C(NCCCl)Nc1ccc(S(=O)(=O)Oc2ccc(O)cc2)cc1
Activity (Jurkat [18]): 27%
IC50 (HT-29): 1.5 µM
Activity (Jurkat [19]): 53%
IC50 (MCF7): 1.3 µM
IC50 (M21 [2]): 1.2 µM
Activity (Jurkat [20]): 20%
mortality at 6 days [21]: 15%
TGI (HT-1080): 69%
